Here are results for ten compounds from ChEMBL document CHEMBL3600351, “Exploiting translational stalling peptides in an effort to extend azithromycin interaction within the prokaryotic ribosome nascent peptide exit tunnel” (Bioorg Med Chem, 2015).

Values after ≈ are worked out from the molar mass of the structure shown. Active and inactive are the calls of the source. The calls are words filed in the database; no cut-off is given here.

The subject of assay [1] is Staphylococcus aureus. Put plainly: Ratio of MIC50 for Staphylococcus aureus ATCC 29213 in absence of 50% bovine serum to MIC50 for Staphylococcus aureus ATCC29213 in presence of 50% bovine serum. Type of assay: functional. The procedure, abridged:
(§1)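 S. aureus ATCC 29213 overnight culture (37 °C) diluted 1:1000 in 50% bovine serum/broth and run by liquid microdilution. Growth was taken from OD600 change over 18 h at 37 °C to give MIC50, in triplicate against a vehicle control. The enhancement ratio is MIC50 without serum divided by MIC50 with serum.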

For assay [2], the system named is Staphylococcus aureus. Put plainly: Antibacterial activity against Staphylococcus aureus ATCC 29213 assessed as inhibition of bacterial growth after 18 hrs by liquid microdilution method. Type of assay: functional. Conditions: ATCC 29213, 18 h. The procedure, abridged: (§2)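 Liquid microdilution. Overnight 37 °C cultures, E. coli ATCC 27856 in LB and S. aureus ATCC 29213 in TSB, diluted 1:1000 in the same medium and exposed to compound. Growth was taken from OD600 before and after 18 h at 37 °C. MIC50 is the read-out. Triplicate, normalized to an internal vehicle control.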
(Dilution methods test growth across graded concentrations, often in twofold steps.)

A short description of assay [3]: Inhibition of ribosome nascent peptide exit tunnel in Escherichia coli S30 extract assessed as inhibition of prokaryotic translation in presence of amino acids incubated for 20 mins by luciferase reporter gene assay. The procedure, abridged: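 E. coli S30 cell-free extract with all amino acids, preincubated with compound for 20 min at room temperature. Luciferase control template added, translation run 60 min at 37 °C, then stopped by 5 min on ice. Luminescence was read after luciferin addition. IC50 from nonlinear fit, triplicate, normalized to vehicle control.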
(In a reporter assay the amount or activity of a reporter protein is the signal.)

Assay [4] is described as follows: Binding affinity to ribosome nascent peptide exit tunnel in rabbit reticulocyte extract assessed as inhibition of eukaryotic translation in presence of amino acids incubated for 20 mins by luciferase reporter gene assay. Further details: species or system Oryctolagus cuniculus. The procedure, abridged: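 Nuclease-treated rabbit reticulocyte lysate with all amino acids, preincubated with compound for 20 min at room temperature. Luciferase control template added, translation run 90 min at 30 °C, then stopped by 5 min on ice. Luminescence was read after luciferin addition. IC50 from nonlinear fit, triplicate, normalized to vehicle control.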

Assay [5] has as its system Escherichia coli. Nature of the assay: Antibacterial activity against Escherichia coli ATCC 27856 assessed as inhibition of bacterial growth after 18 hrs by liquid microdilution method. Type of assay: functional. In outline: as §2
The test system of assay [6] is Staphylococcus aureus. Put plainly: Antibacterial activity against Erm+ methicillin-resistant Staphylococcus aureus ATCC 33591 assessed as inhibition of bacterial growth after 18 hrs by liquid microdilution method. Type of assay: functional. The procedure, abridged:
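MRSA grown overnight at 37 °C in Nutrient broth, diluted 1:1000 in the same medium, then plated with the compounds. Growth was judged by comparing OD600 before and after 18 h at 37 °C. MIC50 was taken by liquid microdilution. Vancomycin was the positive control. Each compound was run in triplicate and standardized against an internal vehicle control.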

Assay [7] relates to Staphylococcus aureus. Put plainly: Antibacterial activity against Staphylococcus aureus ATCC 29213 assessed as inhibition of bacterial growth after 18 hrs in presence of 50% bovine serum by liquid microdilution method. Conditions: ATCC 29213, 18 h. Type of assay: functional. In outline:
as §1

The subject of assay [8] is Escherichia coli. Put plainly: Inhibition of ribosome nascent peptide exit tunnel in Escherichia coli S30 extract assessed as inhibition of prokaryotic translation in presence of amino acids incubated for 20 mins by luciferase reporter gene assay relative to azithromycin.

Consider `CC[C@H]1OC(=O)[C@H](C)[C@@H](O[C@H]2C[C@@](C)(OC)[C@@H](O)[C@H](C)O2)[C@H](C)[C@@H](O[C@@H]2O[C@H](C)C[C@H](N(C)C)[C@H]2O)[C@](C)(O)C[C@@H](C)CN(CCCCc2cn(CCc3c[nH]c4ccc(Cl)cc34)nn2)[C@H](C)[C@@H](O)[C@]1(C)O`, for which the Ratio in assay [1] is recorded as 5. Moreover, the MIC50 (usually the lowest concentration that inhibits either 50% of growth or 50% of the strains tested, depending on the study) in assay [2] was 0.78 µg/mL (≈ 0.753 µM); in assay [5] (ATCC 27856, 18 h) it was 32 µg/mL (≈ 30.9 µM); in assay [7], 0.16 µg/mL. The IC50 (commonly the midpoint of a concentration-inhibition curve) in assay [3] was 0.88 µM; in assay [4] it was above 250 µM. In addition, the MIC50 result in assay [6] is “inactive”.

For the compound `CC[C@H]1OC(=O)[C@H](C)[C@@H](O[C@H]2C[C@@](C)(OC)[C@@H](O)[C@H](C)O2)[C@H](C)[C@@H](O[C@@H]2O[C@H](C)C[C@H](N(C)C)[C@H]2O)[C@](C)(O)C[C@@H](C)CN(C)[C@H](C)[C@@H](O)[C@]1(C)O` [AZITHROMYCIN], the Ratio in assay [1] was determined as 6. For the same compound, the MIC50 in assay [2] stood at 0.78 µg/mL (≈ 1.04 µM); in assay [5] (ATCC 27856, 18 h), 4 µg/mL (≈ 5.34 µM); in assay [7], 0.13 µg/mL. The 50% inhibitory concentration (IC50) was 0.292 µM in assay [3] and above 250 µM in assay [4]. Besides, the MIC50 result in assay [6] was “inactive”.

Turning to `CC[C@H]1OC(=O)[C@H](C)[C@@H](O[C@H]2C[C@@](C)(OC)[C@@H](O)[C@H](C)O2)[C@H](C)[C@@H](O[C@@H]2O[C@H](C)C[C@H](N(C)C)[C@H]2O)[C@](C)(O)C[C@@H](C)CN(CCCCc2cn(CCc3c[nH]c4ccc(F)cc34)nn2)[C@H](C)[C@@H](O)[C@]1(C)O`, the Ratio in assay [1] turned out to be 5. Also, the MIC50 came out at 0.78 µg/mL (≈ 0.765 µM) in assay [2]; 32 µg/mL (≈ 31.4 µM) in assay [5] (ATCC 27856, 18 h); 0.16 µg/mL in assay [7]. Also, the IC50 in assay [3] was 2.6 µM; in assay [4], above 250 µM. Also, the MIC50 result in assay [6] was “inactive”.

With `CC[C@H]1OC(=O)[C@H](C)[C@@H](O[C@H]2C[C@@](C)(OC)[C@@H](O)[C@H](C)O2)[C@H](C)[C@@H](O[C@@H]2O[C@H](C)C[C@H](N(C)C)[C@H]2O)[C@](C)(O)C[C@@H](C)CN(Cc2ccc(-c3cn(CCn4ccc5cc([N+](=O)[O-])ccc54)nn3)cc2)[C@H](C)[C@@H](O)[C@]1(C)O`, in assay [1], the Ratio was determined as 4. The MIC50 was 1.56 µg/mL (≈ 1.44 µM) in assay [2]; 128 µg/mL (≈ 118 µM) in assay [5] (ATCC 27856, 18 h); 0.39 µg/mL in assay [7]. Moreover, the IC50 in assay [3] is 0.442 µM; in assay [4], above 250 µM. In addition, the MIC50 result in assay [6] was “inactive”.

Take `CC[C@H]1OC(=O)[C@H](C)[C@@H](O[C@H]2C[C@@](C)(OC)[C@@H](O)[C@H](C)O2)[C@H](C)[C@@H](O[C@@H]2O[C@H](C)C[C@H](N(C)C)[C@H]2O)[C@](C)(O)C[C@@H](C)CN(Cc2ccc(-c3cn(CCN4CCc5ccccc54)nn3)cc2)[C@H](C)[C@@H](O)[C@]1(C)O`: in assay [1], the Ratio is recorded as 2. For the same compound, the MIC50 in assay [2] was determined as 1.56 µg/mL (≈ 1.5 µM); in assay [5] (ATCC 27856, 18 h), 64 µg/mL (≈ 61.7 µM); in assay [7], 0.78 µg/mL. For the same compound, the values for the IC50 in assay [3] and in assay [4] were 0.555 µM and above 250 µM, respectively. Besides, the MIC50 entry in assay [6] was “inactive”.

With `CC[C@H]1OC(=O)[C@H](C)[C@@H](O[C@H]2C[C@@](C)(OC)[C@@H](O)[C@H](C)O2)[C@H](C)[C@@H](O[C@@H]2O[C@H](C)C[C@H](N(C)C)[C@H]2O)[C@](C)(O)C[C@@H](C)CN(Cc2ccc(-c3cn(CCc4c[nH]c5ccc(F)cc45)nn3)cc2)[C@H](C)[C@@H](O)[C@]1(C)O`, the Ratio in assay [1] turned out to be 2. For the same compound, the results for the MIC50 in assay [2] and in assay [7] were 3.13 µg/mL (≈ 2.97 µM) and 1.56 µg/mL, respectively. Also, the half-maximal inhibitory concentration (IC50) in assay [3] is 2.03 µM; in assay [4], above 250 µM. Further, the MIC50 result in assay [5] and in assay [6] was “inactive” each time.

As to `CC[C@H]1OC(=O)[C@H](C)[C@@H](O[C@H]2C[C@@](C)(OC)[C@@H](O)[C@H](C)O2)[C@H](C)[C@@H](O[C@@H]2O[C@H](C)C[C@H](N(C)C)[C@H]2O)[C@](C)(O)C[C@@H](C)CN(Cc2ccc(-c3cn(CCc4c[nH]c5ccccc45)nn3)cc2)[C@H](C)[C@@H](O)[C@]1(C)O`, the Ratio in assay [1] is given as 2. Moreover, the MIC50 stood at 3.13 µg/mL (≈ 3.02 µM) in assay [2] and 1.56 µg/mL in assay [7]. Further, the figures for the IC50 in assay [3] and in assay [4] were 0.12 µM and above 250 µM, respectively. The MIC50 result in assay [5] and in assay [6] was “inactive” each time.

On to `CC[C@H]1OC(=O)[C@H](C)[C@@H](O[C@H]2C[C@@](C)(OC)[C@@H](O)[C@H](C)O2)[C@H](C)[C@@H](O[C@@H]2O[C@H](C)C[C@H](N(C)C)[C@H]2O)[C@](C)(O)C[C@@H](C)CN(CCCCc2cn(CCn3ccc4ccccc43)nn2)[C@H](C)[C@@H](O)[C@]1(C)O`, for which the fold change (FC) in assay [8] stood at 2.3. In assay [1], the Ratio is recorded as 10. For the same compound, the MIC50 came to 1.56 µg/mL (≈ 1.56 µM) in assay [2]; 64 µg/mL (≈ 63.9 µM) in assay [5] (ATCC 27856, 18 h); 0.16 µg/mL in assay [7]. Also, the 50% inhibitory concentration (IC50) in assay [3] is 0.128 µM; in assay [4], above 250 µM. In assay [6], the MIC50 entry is “inactive”.

In the case of `CC[C@H]1OC(=O)[C@H](C)[C@@H](O[C@H]2C[C@@](C)(OC)[C@@H](O)[C@H](C)O2)[C@H](C)[C@@H](O[C@@H]2O[C@H](C)C[C@H](N(C)C)[C@H]2O)[C@](C)(O)C[C@@H](C)CN(CCCCc2cn(CCN3CCc4ccccc43)nn2)[C@H](C)[C@@H](O)[C@]1(C)O`, the Ratio in assay [1] is listed as 10. Besides, the MIC50 in assay [2] was 1.56 µg/mL (≈ 1.55 µM); in assay [5] (ATCC 27856, 18 h) it was 4 µg/mL (≈ 3.99 µM); in assay [7], 0.16 µg/mL. Also, the 50% inhibitory concentration (IC50) is 0.147 µM in assay [3] and above 250 µM in assay [4]. In assay [6], the MIC50 result is “inactive”.

As for `CC[C@H]1OC(=O)[C@H](C)[C@@H](O[C@H]2C[C@@](C)(OC)[C@@H](O)[C@H](C)O2)[C@H](C)[C@@H](O[C@@H]2O[C@H](C)C[C@H](N(C)C)[C@H]2O)[C@](C)(O)C[C@@H](C)CN(CCCCc2cn(CCn3ccc4cc(Cl)ccc43)nn2)[C@H](C)[C@@H](O)[C@]1(C)O`, the Ratio in assay [1] is 5. For the same compound, the MIC50 in assay [2] worked out at 0.78 µg/mL (≈ 0.753 µM); in assay [5] (ATCC 27856, 18 h) it was 64 µg/mL (≈ 61.8 µM); in assay [7] it was 0.16 µg/mL. Also, the values for the IC50 in assay [3] and in assay [4] were 0.49 µM and above 250 µM, respectively. Besides, in assay [6], the MIC50 entry is “inactive”.
